Screens: PubChem BioAssay, several laboratories
EP2 mod: EP2 receptor modulators, cAMP readout, primary screen, cell-based, HTRF cAMP, PGE2 stimulation; induction, % at 25 µM; EP2-expressing cells, cAMP HTRF FRET, PGE2 co-stimulation; 260,000 compounds, 0.83% hits; AID 940, 2007;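 active = compounds whose cAMP rise, as percent of the full-agonist control response, exceeds 60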;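 also: rat C6 glioma line stably carrying human EP2 under a CMV promoter; the protocol text gives 20 µM as final concentration; 100% = response of wells given 1 µM PGE2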
KLK5 inh: human KLK5 protease inhibitors, primary screen, biochemical, 1536-well; inhibition, % at 5 µM; 210,000 compounds, 0.59% hits; recombinant hK5, fluorogenic AMC substrate cleavage; Kallikrein-5 (Homo sapiens), Q9Y337;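 active = inhibition of 40% or more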;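 also: 0% = enzyme controls without compound and 100% = no-enzyme blanks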
Thrombin inh: human alpha-thrombin inhibitors, primary screen, counter-screen for coagulation protease inhibitor project, biochemical, 1536-well, fluorogenic AMC substrate. 220,000 compounds, 0.26% hits. Boc-VPR-AMC fluorogenic substrate cleavage. AID 1046, 2008. inhibition, % at 5 µM;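 active = inhibition at or above 40%; inactive = inhibition below 40%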;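 also: 0% = enzyme with no compound and 100% = wells without enzyme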
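Material: human alpha-thrombin enzyme / Medium: pH 7.5 Tris (50 mM) with NaCl 150 mM, Tween 20 0.05% / Compound: single-point dosing at 5 µM, 0.2% DMSO / Incubation: enzyme reaction carried out at room temperature / Detection: AMC fluorescence, 355/460 nm / Read-out basis: percent inhibition scaled between no-compound controls and no-enzyme blanks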
PGE2 EP2 inh: human EP2 receptor antagonists, primary screen, TR-FRET cAMP, C6 glioma cells; Prostaglandin E2 receptor EP2 subtype (Homo sapiens), P43116; C6 glioma cells expressing human EP2; cells stimulated with saturating PGE2; inhibition, % at 25 µM; 260,000 compounds, 0.52% hits; AID 1422, 2008;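 active = percent inhibition above 40 after rounding to a whole number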;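 also: rat C6 glioma host cells with rolipram phosphodiesterase inhibitor present; the protocol text gives 20 µM as final concentration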
FXIIa inh 1536: human FXIIa protease inhibitors, primary screen, biochemical, 1536-well; Coagulation factor XII (Homo sapiens), P00748; purified FXIIa, Boc-QGR-AMC fluorogenic substrate, 2 h; inhibition, % at 5 µM; 220,000 compounds, 0.3% hits; in the data active = inhibition above about 40%;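 also: 0% = enzyme with no compound and 100% = blank without enzyme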
FXIa inh: human FXIa protease inhibitors, primary screen, biochemical, 1536-well. purified FXIa, Boc-Glu-Ala-Arg-AMC fluorogenic substrate. AID 798, 2007. 220,000 compounds, 0.14% hits. inhibition, % at 5 µM;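 active = inhibition of at least 40%; inactive = inhibition below 40%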;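 also: fluorescence of freed AMC excited at 355 nm; 0% = enzyme without compound and 100% = no enzyme blank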
Target sequence (P03951 19-387 limits assumed): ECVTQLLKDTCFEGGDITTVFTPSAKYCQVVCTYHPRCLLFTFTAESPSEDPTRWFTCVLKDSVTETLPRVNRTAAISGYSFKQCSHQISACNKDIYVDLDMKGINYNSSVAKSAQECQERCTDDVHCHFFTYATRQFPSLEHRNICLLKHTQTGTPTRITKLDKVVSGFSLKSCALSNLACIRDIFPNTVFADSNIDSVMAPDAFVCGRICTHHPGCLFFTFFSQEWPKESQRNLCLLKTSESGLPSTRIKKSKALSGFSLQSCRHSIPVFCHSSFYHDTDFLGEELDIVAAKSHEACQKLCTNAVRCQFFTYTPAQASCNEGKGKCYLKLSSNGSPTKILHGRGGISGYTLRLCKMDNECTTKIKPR
Target sequence (P03951 388-625 limits assumed): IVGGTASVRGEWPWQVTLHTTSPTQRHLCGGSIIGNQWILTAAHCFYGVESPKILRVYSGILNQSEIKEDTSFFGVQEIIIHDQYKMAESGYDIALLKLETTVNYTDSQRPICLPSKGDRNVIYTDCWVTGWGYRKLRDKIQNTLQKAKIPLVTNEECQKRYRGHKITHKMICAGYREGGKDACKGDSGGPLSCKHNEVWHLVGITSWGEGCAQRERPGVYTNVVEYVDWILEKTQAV
* = called active by the depositor; . = no result shown; ! = a repeat was not active. Only some compounds are listed: those with a hit (about 2.1% of all), similar ones and a draw of the others.

SMILES	EP2 mod	KLK5 inh	Thrombin inh	PGE2 EP2 inh	FXIIa inh 1536	FXIa inh
CCOC(=O)c1ccc(NC(=O)NC2CCN(CC(=O)NCc3ccc4c(c3)OCO4)CC2)cc1	-23	30	43*	8	14	10
O=C(NC1CCSC1=O)c1ccccc1 (stereo unspecified)	31	-15	-5	6	6	-6
COc1cc(C2SCC(=O)N2c2c(C)n(C)n(-c3ccccc3)c2=O)ccc1O (stereo unspecified)	-5	23	28	8	19	43*
CCO/C=C1/C(=O)N(C(C)=O)c2ccccc21	21	-7	1	4	12	8
CCOc1cc(C(=O)NC)cc(OCC)c1OCC	0	44*	22	6	12	-8
CC(C)c1cc(C(=O)Nc2cccnc2)no1	-2	45*	14	7	21	6
CCC(=O)N1c2ccc(-c3csc(NC(=O)c4ccccc4Cl)n3)cc2CC1C (stereo unspecified)	27	.	.	94*	.	.
COC(=O)c1c(C)nc2c(c(SC)nn2-c2ccccc2)c1N	63*	-2	1	12	11	5
Cc1nc(P(=O)(c2ccccc2)c2ccccc2)c(N2CCOCC2)o1	15	-22	-5	11	11	-2
Cc1ccc(C(=O)Cn2nc(C)c([N+](=O)[O-])c2C)c(C)c1	12	4	-4	8	12	-2
O=C(NC1CCCC1)C(c1ccccn1)N(C(=O)c1csnn1)C1CC1 (stereo unspecified)	8	-4	2	4	15	44*
Cc1cc(NC(=O)CSc2nc(C3CC3)nc3sc4c(c23)CCCC4)no1	-5	.	.	47*	.	.
Cc1ccc(Cn2cc(/C=N/NC(=O)Cc3nnc(NC(=O)c4ccc(C)cc4)s3)c3ccccc32)cc1	6	10	31	9	40*	28
COCC(C)NCc1cc2c(C(C)(C)C)nn(-c3ccc(F)cc3)c2[nH]c1=O (stereo unspecified)	-27	.	.	4	.	.
O=C(Nc1nc2ccsc2c(=O)s1)c1ccco1	10	-2	-4	9	6	-1
CCC1=NN(C(=O)C(=O)Nc2ccc(OC)cc2)C(O)(C(F)(F)F)C1 (stereo unspecified)	17	-33	1	3	22	0
CCc1c(C)sc2nc(C(C)C)n3c(=O)n(Cc4ccncc4)nc3c12	61*	.	.	.	.	.
O=C(O)CCN1C(=O)C2C3c4ccccc4C(c4ccccc43)[C@@H]2C1=O (stereo partly specified)	19	30	23	8	46*	31
CCc1nccn1C(=O)c1cnn2c(C(F)F)cc(-c3ccc(C)cc3)nc12	-6	-24	77*	18	3	-2
O=C(N/N=C(\CC(=O)c1cccs1)C(F)(F)F)c1ccncc1	-18	61*	8	1	24	37
CCOC(=O)c1cc2occc2n1Cc1ccc(F)cc1	85*!	10	-6	13	10	-9
CCc1nn(CC(=O)NCCCN2CCC(C)CC2)c(=O)c2cc3ccsc3n12	-5	.	.	.	.	.
CC(C)(C)C(=O)[C@H]([C@@H](c1ccccc1)N1CCOCC1)N1CCOCC1	30	.	.	49*	.	.
Cc1cccc2cc(C(c3nnnn3C3CCCCC3)N3CCN(c4ccccc4)CC3)c(=O)[nH]c12 (stereo unspecified)	3	.	.	6	.	.
O=[N+]([O-])c1cccc(/C=C/c2nc3ccc([N+](=O)[O-])cc3[nH]2)c1	-46	2	0	44*	16	1
SMILES	EP2 mod	KLK5 inh	Thrombin inh	PGE2 EP2 inh	FXIIa inh 1536	FXIa inh
O=C(O)c1cc([N+](=O)[O-])ccc1C(=O)Nc1ccccc1	61*	-6	-7	4	2	-6
O=C(O)c1cccc(N=Nc2c(S(=O)(=O)O)ccc3c2C(=O)c2ccccc2C3=O)c1O	-33	.	.	46*	.	.
Cn1c(CNC(=O)c2ccccc2F)nnc1SCC(=O)NC1CCCCC1	-8	.	.	8	.	.
Cc1sc(NC(=O)C2CCC2)nc1-c1ccc2c(c1)CCN2C(=O)C(C)C	-83	.	.	14	.	.
Cc1ccc(Nc2nc(NCc3ccco3)c3ccccc3n2)cc1	-51	-25	-4	42*	2	-6
COc1ccc(OC)c(NC(=O)CSc2nnnn2-c2cccc3c2CCCC3)c1	-19	.	.	21	.	.
NS(=O)(=O)c1ccc(NCc2cnc3ccccc3c2)cc1	8	.	.	7	.	.
COc1ccc(C(O)CN2CCC3(CC2)CC(O)c2ccccc2O3)cc1 (stereo unspecified)	-23	.	.	10	.	.
CCOC(=O)C1=C(C)N(C)C(C)=C(C(=O)OCC)C1c1ccc(Cl)cc1	52	-20	-1	0	15	10
CCCCN1C(=O)C2ON(c3ccccc3C)C(c3ccco3)C2C1=O (stereo unspecified)	63*	-17	-10	12	1	-7
COC(=O)c1sccc1NC(=O)/C=C/c1c(Cl)cccc1Cl	28	-6	2	21	40*	22
O=C(c1cccs1)N1N=C(c2ccccc2)CC1c1ccccc1O (stereo unspecified)	24	.	0	3	7	2
Cc1cccc2cc(C(c3nnnn3Cc3ccc(F)cc3)N3CCCCC3)c(=O)[nH]c12 (stereo unspecified)	-14	.	.	7	.	.
CCCN1CCN(C(c2cc3ccc(OC)cc3[nH]c2=O)c2nnnn2Cc2ccc(F)cc2)CC1 (stereo unspecified)	-8	.	.	21	.	.
O=C(NNC(=O)c1cccs1)c1ccc(Br)o1	-3	-14	17	4	18	43*
Cc1cc(C)c2[nH]c(=O)c(CN(Cc3ccco3)C(c3nnnn3C(C)(C)C)C(C)C)cc2c1 (stereo unspecified)	70*	.	.	15	.	.
Cn1c(Cc2ccccc2)nnc1SCC(=O)Nc1sc2c(c1C#N)CCCC2	-7	.	.	10	.	.
COC(=O)c1sc(N2C(=O)C(O)=C(C(=O)c3ccc(C)o3)C2c2ccc(F)cc2)nc1C (stereo unspecified)	28	51*	20	30	6	23
CC(C)C(c1nnnn1C1CCCC1)N1CCN(C)CC1 (stereo unspecified)	10	.	.	11	.	.
O=C1[C@H]2[C@@H]3c4ccccc4[C@H]([C@H]2C(=O)N1c1ccc(OCc2ccccc2)cc1)[n+]1ccccc13	14	.	.	42*	.	.
COc1ccc(C(=O)N2CCSC2=S)cc1OC	-20	28	5	6	15	6
